Experiments:
HEK293 = test: Cytotoxicity against HEK293 cells assessed as reduction in cell viability by CMFDA dye based fluorescence assay; conditions: human
Procedure, shortened: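 Viability of HEK293/NF-κB-luc cells was tracked with 2.5 μM CMFDA loaded 1 h before seeding at 10^4 cells/well. After overnight incubation, samples were added with 20 ng/mL TNF-α for 5 h. Fluorescence was read after lysis. Duplicate wells, three independent experiments.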

[1] = Inhibition of TNFalpha stimulated NF-kappaB (unknown origin) expressed in HEK293 cells after 5 hrs by luciferase reporter gene based luminescence assay; assay type: cell-based; conditions: Homo sapiens, HEK293, 5 h
Procedure, shortened: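 HEK293/NF-κB-luc cells loaded 1 h with 2.5 μM CMFDA, seeded at 10^4 cells/well and incubated overnight. Samples were added, with TNF-α stimulation at 20 ng/mL for 5 h. After lysis, fluorescence was read, then luciferase luminescence. Luminescence was normalized to each well's fluorescence and IC50 derived. Duplicate wells, three independent experiments.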

Compound | Activity (HEK293) | IC50 [1] [µM]
C[C@H]1NCCc2c1cc1c([nH]c3ccccc31)c2CO | Non-Toxic | > 50
C/C=C1/C[N@+]2(C)C3Cc4c([nH]c5ccc(O)cc45)[C@@H]2C[C@H]1[C@@H]3CO | Non-Toxic | > 50
C/C=C1/COC(=O)[C@@H]2[C@H]1C[C@@H]1NCCc3c1n2c1ccccc31 | Non-Toxic | 9.4
O=c1cc(-c2ccc(Br)cc2)oc2ccccc12 | Non-Toxic | 
COC(=O)[C@@H]1C[C@@]23CCCN4CC[C@@]5(c6ccccc6N(C)[C@]15CC2)[C@@H]43 | Non-Toxic | 8.8
C=C1C(=O)O[C@@H]2C3O[C@]3(C)CC/C=C(\C)CC[C@@H]12 (stereo partly drawn) | Non-Toxic | 0.4
COC(=O)c1nccc2c1[nH]c1ccccc12 | Non-Toxic | > 50

From ChEMBL document CHEMBL4145556, “Carbazole-, Aspidofractinine-, and Aspidocarpamine-Type Alkaloids from Pleiocarpa pycnantha” (J Nat Prod, 2018)
